Assay results published in article PMC8223195 (Molecular Diversity, 2021).

How the values were obtained:
[1] = system: hCoV-229E; assay type: cell-based, human corona virus 229E; settings: […]; (*) mean of three independent experiments ± SEM
[2] = system: LN-229 (glioblastoma); test: IncuCyte real-time proliferation assay, LN-229; assay type: cell-based; settings: LN-229, 72 h; * mean of two independent experiments ± SEM
[3] = system: alpha-tubulin in HEp-2 cells; test: Tubulin immune fluorescence staining in HEp-2 cells; assay type: cell-based, human; settings: HEp-2 cells treated for 3 h
[4] = system: K-562 (chronic myeloid leukemia); test: IncuCyte real-time proliferation assay, K-562; assay type: cell-based; settings: K-562, 72 h; * mean of two independent experiments ± SEM
[5] = system: HEL 299 cells
[6] = system: Capan-1 (pancreatic adenocarcinoma); test: IncuCyte real-time proliferation assay, Capan-1; assay type: cell-based; settings: Capan-1, 72 h; * mean of two independent experiments ± SEM
[7] = system: NCI-H460 (lung carcinoma); test: IncuCyte real-time proliferation assay, NCI-H460; assay type: cell-based; settings: NCI-H460, 72 h; * mean of two independent experiments ± SEM
[8] = system: DND-41 (acute lymphoblastic leukemia); test: IncuCyte real-time proliferation assay, DND-41; assay type: cell-based; settings: DND-41, 72 h; * mean of two independent experiments ± SEM
[9] = system: HCT-116 (colorectal carcinoma); test: IncuCyte real-time proliferation assay, HCT-116; assay type: cell-based; settings: HCT-116, 72 h; * mean of two independent experiments ± SEM
[10] = system: HL-60 (acute myeloid leukemia); test: IncuCyte real-time proliferation assay, HL-60; assay type: cell-based; settings: HL-60, 72 h; * mean of two independent experiments ± SEM
[11] = system: peripheral blood mononuclear cells (PBMCs); test: In vitro apoptosis induction assay in PBMC; assay type: cell-based; settings: 72 h
Outline: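 Counter-screen on normal PBMCs from two healthy donors. Cells were exposed to graded test-compound concentrations with Caspase-3/7 Green Reagent added. Activated intracellular caspase-3/7 cleaves the reagent at its DEVD motif, marking apoptotic cells. Propidium iodide staining separated dead from live cells. Read-out: numbers of apoptotic and dead cells.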

[12] = system: Z-138 (non-Hodgkin lymphoma); test: IncuCyte real-time proliferation assay, Z-138; assay type: cell-based; settings: Z-138, 72 h; * mean of two independent experiments ± SEM

COc1ccc(C(=O)C2Sc3nnc(-n4nc(C)cc4C)n3NC2c2ccco2)cc1 (racemic) [Compound 5q, ( ±)-(3-(3,5-Dimethyl-1H-pyrazol-1-yl)-6-(furan-2-yl)-6,7-dihydro-5H-[1,2,4]triazolo[3,4-b][1,3,4]thiadiazin-7-yl)(4-methoxyphenyl)methanone]
EC50 [1]: > 100 µM
IC50 [2]: 700 ± 90 nM
polymerization of tubulin [3]: inhibit the polymerization of tubulin in a dose-dependent manner
IC50 [4]: 2300 ± 1600 nM
CC50 [5]: < 800 nM
IC50 [6]: 1100 ± 700 nM
IC50 [7]: 2500 ± 200 nM
IC50 [8]: 600 ± 200 nM
IC50 [9]: 1000 ± 400 nM
IC50 [10]: 2000 ± 400 nM
viability of normal PBMCs ([11]; PBMC from two healthy donors, 100 to 0.16 µM): did not inhibit the viability
number of apoptotic and dead cells ([11]; PBMC, 100 µM, caspase-3/7 and PI): small increase in the number of apoptotic and dead cells
IC50 [12]: 400 ± 5 nM
